# SR-BI DiI-HDL act – SR-BI HDL lipid transfer activation; CHO ldlA[mSR-BI] cells, DiI-HDL uptake fluorescence, 3 h; 100 = double the neutral-control signal; actives 0.096% (n = 320,000); activation, % at 12.5 µM;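 active means mean replicate activation of at least 60% and every replicate at or above 60%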;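 further: 0% = median plate neutral-control signal and 100% = twice that signal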
#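 system = CHO ldlA[mSR-BI] cells, LDL receptor-null, SR-BI overexpressing | medium = Ham's F12 with 0.5% BSA, HEPES 25 mM, pH 7.4 | probe or stimulus = DiI-HDL 10 µg/mL | compound dosing = single-point compound dose | incubation = compound exposure 3 h, 37 °C | technique = DiI fluorescence, bottom read | read-out = cell-associated DiI fluorescence as measure of HDL uptake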
# SR-BI HDL uptake – blocks mouse SR-BI lipid uptake from DiI-HDL. ldlA[mSR-BI] CHO cells, DiI-HDL uptake fluorescence, 3 h. actives 0.96% (n = 320,000). AID 488896. inhibition, % at 12.5 µM. Q61009;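 active means mean replicate inhibition of at least 70% and a set share of replicates each scoring 70 or more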;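 further: 0% = median of neutral control wells and 100% = median of positive control wells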
# Target sequence (Q61009 whole entry, looked up): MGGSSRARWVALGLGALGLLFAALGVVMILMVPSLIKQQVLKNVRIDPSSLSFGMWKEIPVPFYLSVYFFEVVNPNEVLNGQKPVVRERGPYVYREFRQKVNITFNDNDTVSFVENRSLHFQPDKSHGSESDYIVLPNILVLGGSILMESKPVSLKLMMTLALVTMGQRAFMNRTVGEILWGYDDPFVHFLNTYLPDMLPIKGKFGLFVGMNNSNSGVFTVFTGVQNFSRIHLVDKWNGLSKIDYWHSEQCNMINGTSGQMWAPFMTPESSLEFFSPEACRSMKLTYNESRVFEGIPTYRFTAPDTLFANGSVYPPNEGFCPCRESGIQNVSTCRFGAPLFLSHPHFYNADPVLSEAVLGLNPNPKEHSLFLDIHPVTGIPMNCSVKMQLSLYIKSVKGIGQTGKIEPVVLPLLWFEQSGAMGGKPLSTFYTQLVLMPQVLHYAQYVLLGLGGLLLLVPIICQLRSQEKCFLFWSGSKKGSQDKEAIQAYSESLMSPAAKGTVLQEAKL
# PvdQ acylase – P. aeruginosa PvdQ acylase inhibition; inhibition, % at 10 µM; AID 488965; actives 0.063% (n = 340,000); purified PvdQ acylase, fluorescence plate reader; in the data active means inhibition above about 30%, passing the limit was not always enough;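 further: 0% = vehicle neutral wells and 100% = reference inhibitor wells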
# dFosB act – mouse delta FosB homodimer activation | P13346 | purified delta FosB, TAMRA-CDK5 oligo fluorescence polarization; percent of positive-control signal above neutral wells | activation, % at 25 µM | actives 0.99% (n = 340,000);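 active means mean activation above about 17%, with every replicate also reaching it, limit read from the data, passing the limit was not always enough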
# Ecoli rRNA inh – selective bacterial rRNA inhibition in E. coli. GFP signal change (wild-type ribosome), % (concentration not given with the values). E. coli WT GFP vs humanized-ribosome RFP mutants, fluorescence, 24 h; active compounds read low; DMSO median 0, no signal -100. actives 1.6% (n = 350,000). AID 720706;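 active means significant combined selectivity score with lowered wild-type GFP, culture density cut under 30%, mutant RFP and density less affected; inactive means any of these conditions unmet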
# Xi reactivation – activators of X-chromosome reactivation in mouse fibroblasts | actives 0.055% (n = 360,000) | activation, % at 7.58 µM | XiGFP mouse fibroblasts, % GFP-positive cells imaging, 3 d; cells co-treated with 5-aza-dC sensitizer; scaled so ellipticine positive control = 100%;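 active means mean normalized replicate activation at least 10% and every replicate at or above 10%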;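 further: 0% = median of on-plate neutral control wells and 100% = ellipticine 6 µM median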
#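 Material: XiGFP fibroblasts, SV40-immortalized. Buffer or medium: DMEM plus 5-aza-dC sensitizer. Compound: single concentration per compound, delivered by pin transfer. Times: 3 days compound exposure. Controls: ellipticine 6 µM.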
# An asterisk follows results filed as active; i = inactive; . = no result shown. Compounds with a hit are over-represented: about 2.6% of the library has one in this group of screens.
SMILES,SR-BI DiI-HDL act,SR-BI HDL uptake,PvdQ acylase,dFosB act,Ecoli rRNA inh,Xi reactivation
COC(=O)c1c(NC(=O)c2ccccc2C(=O)O)sc2c1CCC2,0,0,-9,-4,-21*,0
CCCn1nc(C(=O)Nc2ccc(S(=O)(=O)Nc3nccs3)cc2)c2ccccc2c1=O,-14,14,17,-7,.,.
COCCN(C(=S)Nc1ccccc1OC)C(C)c1cccs1 (stereo unspecified),13,-13,-17,-5,-14,0
Cn1c(C(=O)Nc2ccc3c(c2)OCCO3)cc2sccc21,-34,34,15,3,-32*,.
CS(=O)(=O)Nc1ccccc1C(=O)OCC(=O)N1CCC(c2ccccc2)=N1,-9,9,-2,-5,-32*,0
CCCNC(=O)[C@H]1[C@H](CO)[C@H]2Cn3c(cccc3=O)[C@@H]1N2Cc1cccc(Cl)c1,.,.,.,.,1,0
CCN(Cc1ccccc1)C(=O)C1CCN(c2ncnc3c2nc2n3CCCCC2)CC1,-24,24,-4,-7,-25*,0
COc1ccc(/C=C2\CCC/C(=C\C=N\N(C)C)C2=O)cc1,3,-3,-6,3,-20*,0
CCC1=NN(C(=O)c2ccccc2O)C(O)(c2ccccc2)C1 (stereo unspecified),-120,120*,-8,-6,5,0
O=[N+]([O-])c1cccc(/C=N/Nc2cc(Cl)nc(-c3ccccc3)n2)c1,-74,74*,-10,1,.,.
COc1ccc(Nc2nc(-c3cccs3)nc3ccccc23)cc1,-75,75*,13,-11,6,0
Cc1cccc(C(=O)N(CCc2ccccc2)Cc2ccccc2)c1[N+](=O)[O-],-28,28,-5,-5,0,0

# Assay outcomes deposited in PubChem by Broad Institute.
